Experimental data: publication PMC5726935 (Nature chemical biology, 2017)

What was measured:
[1] = test system: synovial cells isolated from osteoarthritis (OA) patients; assay: Cytotoxicity on synovial cells from OA patients; type: cell-based, human; conditions: up to 100 μM
TLR8 [2] = assay: RT-PCR of IL-8 and TNF-α mRNA in R848 treated HEK-Blue TLR8 cells; type: cell-based, human
PBMC from RA patients = assay: TNF-α production in PBMC from RA patients; type: cell-based, human
Outline: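 PBMC came from four RA patients (2010 ACR criteria) and one AOSD patient, isolated by density-gradient centrifugation. Cells were cultured at 3 × 10^6 cells/mL in RPMI 1640, with test compounds at 0, 10, 40, 80 μM or 0, 2.5, 10, 20, 40 μM. TNF-α was measured in cleared supernatants after 24 h.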

TLR8 [3] = assay: ELISA of R848-induced TNF-α production in differentiated THP-1 cells; type: cell-based, human
Outline: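 PMA-differentiated THP-1 (100 ng/mL PMA) seeded at 2 × 10^6 cells/well in supplemented RPMI and left 24 h at 37 °C, 5% CO2 to adhere. Medium then switched to unsupplemented RPMI. […] After 24 h, TNF-α in the culture supernatant was quantified by sandwich ELISA kit.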

[4] = test system: TLR1/2/6, TLR3, TLR4, TLR5, TLR7, and TLR9 HEK-Blue; assay: TLR selectivity assay in HEK-Blue TLR-overexpressing cells; type: cell-based, human; conditions: 1 μM compound, TLR-specific agonists
HEK-Blue TLR8 cells = assay: WST-1 cell proliferation; type: cell-based, human; conditions: HEK-Blue TLR8 cell line
TLR8 [5] = assay: R848-induced TNF-α production in human PBMC; type: cell-based; conditions: 1 μg/mL R848, dose-dependent
TLR7 = molecular target: T1, TLR7 (Homo sapiens, UniProt Q9NYK1); assay: SEAP assay in HEK-Blue TLR7 cells activated by R848; type: cell-based; conditions: concentrations up to 75 μM
T1 sequence (Q9NYK1 27-1049): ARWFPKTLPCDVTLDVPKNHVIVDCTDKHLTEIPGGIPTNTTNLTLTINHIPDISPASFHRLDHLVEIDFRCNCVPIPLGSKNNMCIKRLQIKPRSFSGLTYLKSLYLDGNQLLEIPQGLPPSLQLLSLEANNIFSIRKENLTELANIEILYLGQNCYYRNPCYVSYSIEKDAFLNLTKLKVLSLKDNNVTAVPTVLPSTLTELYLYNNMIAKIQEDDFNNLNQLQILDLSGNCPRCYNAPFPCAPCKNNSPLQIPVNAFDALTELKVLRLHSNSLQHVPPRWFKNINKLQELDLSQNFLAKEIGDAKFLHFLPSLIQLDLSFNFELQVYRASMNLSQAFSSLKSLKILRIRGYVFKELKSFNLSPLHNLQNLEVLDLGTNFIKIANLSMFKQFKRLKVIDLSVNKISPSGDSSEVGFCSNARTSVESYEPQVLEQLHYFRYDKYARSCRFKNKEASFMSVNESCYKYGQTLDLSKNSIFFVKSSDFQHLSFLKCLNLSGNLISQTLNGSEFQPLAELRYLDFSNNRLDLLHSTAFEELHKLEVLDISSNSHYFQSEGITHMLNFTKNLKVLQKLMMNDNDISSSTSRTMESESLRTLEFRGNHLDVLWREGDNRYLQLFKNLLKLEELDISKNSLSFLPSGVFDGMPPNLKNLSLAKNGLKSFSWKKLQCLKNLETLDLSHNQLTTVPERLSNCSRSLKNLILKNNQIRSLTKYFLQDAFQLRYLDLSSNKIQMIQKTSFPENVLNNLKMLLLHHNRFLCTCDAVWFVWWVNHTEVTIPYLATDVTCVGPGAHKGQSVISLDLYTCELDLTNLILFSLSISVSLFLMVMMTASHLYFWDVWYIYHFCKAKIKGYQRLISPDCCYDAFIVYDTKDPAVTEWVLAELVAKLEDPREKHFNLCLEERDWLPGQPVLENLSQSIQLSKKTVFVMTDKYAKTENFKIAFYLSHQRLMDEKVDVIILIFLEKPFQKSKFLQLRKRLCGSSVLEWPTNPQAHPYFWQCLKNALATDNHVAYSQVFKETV

[6] = test system: synovial cells from OA patients; assay: Spontaneous cytokine release from synovial cells of OA patients; type: cell-based, human; conditions: synovial membrane cultures, 24 h
Outline: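 OA synovial cells were isolated from synovial membrane taken at joint replacement and cultured at 1 × 10^6 cells/mL in RPMI 1640. After 24 h, test compound was added at 0, 10, 20, 40 or 80 μM, with chloroquine as positive control. After a further 24 h, TNF-α was measured in cleared supernatant, and IL-1β in cell lysate (EDTA, protease inhibitor) after PBS washes.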

Row | Structure (SMILES) | cytotoxicity [1] | elevation of IL-8 mRNA level induced by R848 (TLR8 [2]; 1 μM compound) | elevation of TNF-α mRNA level induced by R848 (TLR8 [2]; 1 μM compound) | TNF-α level (PBMC from RA patients; PBMCs from RA patients (and one AOSD patient), dose-dependent) | IC50 (TLR8 [3]; Homo sapiens, THP-1, 24 h, read-out: IC50, R848-induced TNF-α production) | inhibition of TLRs other than TLR8 [4] | cytotoxicity (HEK-Blue TLR8 cells) | R848-induced TNF-α secretion (TLR8 [5]) | TLR7 signaling (TLR7-mediated NF-κB activation) (TLR7) | spontaneous release of IL-1β [6] | spontaneous release of TNF-α [6] | inhibition of R848-induced IL-8 mRNA level (TLR8 [2]; 10 μM compound) | inhibition of R848-induced TNF-α mRNA level (TLR8 [2]; 10 μM compound) | inhibition of TNF-α level (PBMC from RA patients; PBMCs from RA patients, up to 80 μM) | inhibition of R848-induced TNF-α production (TLR8 [3]; THP-1, 10 μM compound)
1 | Cc1cccc(-c2ccnc3c(C(N)=O)cnn23)c1 [CU-CPT8m, 7-m-Tolylpyrazolo[1,5-a]pyrimidine-3-carboxamide] | little cytotoxicity | completely abolished | completely abolished | significantly suppressed | 90 ± 10 nM | did not show significant inhibition of any TLR other than TLR8 | negligible cytotoxicity | reversed | not affected | significant inhibitory effects | significant inhibitory effects |  |  |  | 
2 | O=C(O)c1cnn2c(-c3cccc(C(F)(F)F)c3)ccnc12 [compound 6, 7-(3-(Trifluoromethyl)phenyl)pyrazolo[1,5-a]pyrimidine-3-carboxylic acid] |  |  |  |  |  |  |  | not by 6 |  |  |  | negligible inhibition | negligible inhibition | did not show significant inhibition | failed to show significant inhibition
